# Source: publication PMC2212508 (The Journal of Experimental Medicine, 1998)
# Read-outs that look alike come from different tables or passages of the source.
# How the values were obtained:
# Format in all cases: cell-based
# [1] = target: KV (Kv1.3), human T cells (Homo sapiens, UniProt P22001); experiment: whole-cell patch clamp, peak KV current
# In short: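 Peripheral T cells came from healthy donors' venous blood by Ficoll-Hypaque. Recording was whole-cell at 20–25°C in Ringer, with a 160 mM K+ aspartate/10 mM EGTA pipette (pH 7.2). Pulses of 200 ms went from −80 to +30 mV every 30 s. Each steroid was bath-applied at 60 μM. Percent inhibition of peak KV current is mean ± SD, ≥3 experiments.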
# [2] = target: KCa (hKCa4), activated human T cells (Homo sapiens, UniProt O15554); experiment: whole-cell patch clamp, KCa slope conductance near -80 mV
# Sequence of KCa (hKCa4), activated human T cells (O15554 whole entry): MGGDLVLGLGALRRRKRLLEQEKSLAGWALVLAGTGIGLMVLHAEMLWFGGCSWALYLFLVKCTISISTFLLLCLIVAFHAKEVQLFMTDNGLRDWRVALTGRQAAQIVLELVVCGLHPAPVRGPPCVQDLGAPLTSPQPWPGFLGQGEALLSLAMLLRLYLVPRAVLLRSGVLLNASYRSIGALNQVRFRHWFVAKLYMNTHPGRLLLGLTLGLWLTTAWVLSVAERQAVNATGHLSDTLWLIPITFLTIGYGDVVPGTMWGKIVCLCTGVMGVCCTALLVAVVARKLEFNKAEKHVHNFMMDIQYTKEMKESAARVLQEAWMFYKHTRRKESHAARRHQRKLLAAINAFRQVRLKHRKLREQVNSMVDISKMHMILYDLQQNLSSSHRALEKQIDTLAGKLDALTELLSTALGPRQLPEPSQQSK
# In short: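 Human T-cell blasts were made from Ficoll-isolated blood T cells with 10 μg/ml PHA. KCa was opened by dialysis with a pipette of 140 mM K+ aspartate, 7.8 mM CaCl2 and 10 mM EGTA (nominal 1 μM free Ca2+, pH 7.2). Ramps of 200 ms went from −120 to +50 mV every 30 s. Each compound was applied at 60 μM. Slope-conductance inhibition near −80 mV is mean ± SD, ≥3 experiments.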
# Kv1.3 (cloned) = Kv1.3 (cloned) (Mus musculus, UniProt P16390); experiment: whole-cell patch clamp; conditions: read-out: % inhibition at 30 μM
# Sequence of Kv1.3 (cloned) (P16390 whole entry): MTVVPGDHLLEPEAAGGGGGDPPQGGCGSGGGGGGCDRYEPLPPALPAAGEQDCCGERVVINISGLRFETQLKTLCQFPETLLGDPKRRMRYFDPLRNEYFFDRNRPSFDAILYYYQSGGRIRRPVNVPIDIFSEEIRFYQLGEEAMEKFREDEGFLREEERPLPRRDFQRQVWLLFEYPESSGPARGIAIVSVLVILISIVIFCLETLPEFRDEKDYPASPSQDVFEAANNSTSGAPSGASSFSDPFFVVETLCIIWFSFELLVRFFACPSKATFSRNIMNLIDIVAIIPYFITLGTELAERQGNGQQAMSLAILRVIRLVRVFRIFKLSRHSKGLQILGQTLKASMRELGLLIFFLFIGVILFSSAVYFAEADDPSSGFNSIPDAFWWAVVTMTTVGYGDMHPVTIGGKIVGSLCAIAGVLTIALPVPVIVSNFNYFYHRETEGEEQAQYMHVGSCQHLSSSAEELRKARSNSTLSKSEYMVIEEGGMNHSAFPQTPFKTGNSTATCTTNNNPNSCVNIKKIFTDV
# In short: (§1)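 Cell lines stably expressing each cloned KV channel, cultured in RPMI 1640 with 10% heat-inactivated FBS at 37°C and 5% CO2. Whole-cell currents were recorded at 20–25°C in mammalian Ringer. The pipette held 160 mM K+ aspartate, 10 mM EGTA, pH 7.2. Steps of 200 ms went from −80 to +30 mV every 30 s. Test compound was bath-applied at 30 μM. Inhibition of peak current is mean ± SD from ≥3 experiments.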
# Kv1.4 = experiment: whole-cell patch clamp; conditions: LTK cells; depolarizing pulses to +30 mV
# In short: as §1
# hSKM1 = hSKM1 (Homo sapiens, UniProt P35499); experiment: whole-cell patch clamp, peak Na+ current; conditions: read-out: % inhibition at 30 μM
# Sequence of hSKM1 (P35499 whole entry): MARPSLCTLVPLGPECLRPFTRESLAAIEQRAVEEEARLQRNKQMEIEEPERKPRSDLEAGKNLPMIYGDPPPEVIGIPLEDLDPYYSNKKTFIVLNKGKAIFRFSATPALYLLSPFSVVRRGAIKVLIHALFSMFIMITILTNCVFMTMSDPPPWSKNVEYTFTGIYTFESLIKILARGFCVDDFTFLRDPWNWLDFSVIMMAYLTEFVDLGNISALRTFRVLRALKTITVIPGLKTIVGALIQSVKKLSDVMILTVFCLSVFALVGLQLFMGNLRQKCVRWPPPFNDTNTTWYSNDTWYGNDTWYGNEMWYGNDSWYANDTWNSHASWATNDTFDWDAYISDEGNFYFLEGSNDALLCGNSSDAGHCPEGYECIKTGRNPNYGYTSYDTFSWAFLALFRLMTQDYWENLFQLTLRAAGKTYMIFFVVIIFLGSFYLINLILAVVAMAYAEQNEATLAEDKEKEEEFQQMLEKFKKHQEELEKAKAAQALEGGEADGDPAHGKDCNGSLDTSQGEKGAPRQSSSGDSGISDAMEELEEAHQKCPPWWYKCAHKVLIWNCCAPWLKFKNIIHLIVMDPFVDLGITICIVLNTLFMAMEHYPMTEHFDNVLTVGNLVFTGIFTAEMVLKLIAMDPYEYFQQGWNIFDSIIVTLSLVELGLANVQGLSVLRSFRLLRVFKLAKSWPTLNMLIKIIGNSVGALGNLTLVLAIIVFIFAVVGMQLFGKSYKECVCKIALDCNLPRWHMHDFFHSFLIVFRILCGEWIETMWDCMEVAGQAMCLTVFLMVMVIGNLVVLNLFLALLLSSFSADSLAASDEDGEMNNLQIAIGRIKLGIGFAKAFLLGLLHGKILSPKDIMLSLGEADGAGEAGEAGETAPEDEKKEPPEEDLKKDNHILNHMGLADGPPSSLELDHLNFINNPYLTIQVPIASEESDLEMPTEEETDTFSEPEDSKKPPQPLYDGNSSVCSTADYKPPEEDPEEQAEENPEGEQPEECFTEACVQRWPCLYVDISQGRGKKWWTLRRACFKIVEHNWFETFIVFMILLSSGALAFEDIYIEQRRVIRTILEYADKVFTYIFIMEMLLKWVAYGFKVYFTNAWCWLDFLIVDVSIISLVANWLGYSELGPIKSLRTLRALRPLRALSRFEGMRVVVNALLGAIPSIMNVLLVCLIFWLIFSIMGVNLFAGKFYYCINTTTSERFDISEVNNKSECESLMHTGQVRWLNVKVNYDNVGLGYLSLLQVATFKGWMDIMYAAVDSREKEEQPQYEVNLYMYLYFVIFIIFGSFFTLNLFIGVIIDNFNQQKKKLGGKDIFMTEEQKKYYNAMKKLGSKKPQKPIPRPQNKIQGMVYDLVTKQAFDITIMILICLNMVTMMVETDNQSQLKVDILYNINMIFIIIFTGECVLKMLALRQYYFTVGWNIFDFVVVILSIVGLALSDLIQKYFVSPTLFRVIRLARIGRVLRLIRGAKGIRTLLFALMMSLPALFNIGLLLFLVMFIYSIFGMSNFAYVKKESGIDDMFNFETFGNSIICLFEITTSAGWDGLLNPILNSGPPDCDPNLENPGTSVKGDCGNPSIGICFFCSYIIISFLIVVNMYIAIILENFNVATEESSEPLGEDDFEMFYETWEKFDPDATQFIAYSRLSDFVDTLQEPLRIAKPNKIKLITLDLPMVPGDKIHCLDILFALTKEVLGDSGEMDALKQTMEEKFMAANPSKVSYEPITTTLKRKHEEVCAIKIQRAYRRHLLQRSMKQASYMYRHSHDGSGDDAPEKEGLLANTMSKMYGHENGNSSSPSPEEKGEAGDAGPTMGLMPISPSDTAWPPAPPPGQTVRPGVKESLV
# In short: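 Cloned hSKM1 Na+ channel was expressed in a cultured cell line and recorded by whole-cell patch clamp at 20–25°C, with mammalian Ringer as bath. Peak Na+ current was taken at +10 mV. Test compound was applied at 30 μM. Percent inhibition is mean ± SD from at least three experiments.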
# Kv3.1 = target: T1, Kv3.1 (Mus musculus, UniProt P15388); experiment: whole-cell patch clamp; conditions: read-out: % inhibition at 30 μM
# T1 sequence (P15388 1-511): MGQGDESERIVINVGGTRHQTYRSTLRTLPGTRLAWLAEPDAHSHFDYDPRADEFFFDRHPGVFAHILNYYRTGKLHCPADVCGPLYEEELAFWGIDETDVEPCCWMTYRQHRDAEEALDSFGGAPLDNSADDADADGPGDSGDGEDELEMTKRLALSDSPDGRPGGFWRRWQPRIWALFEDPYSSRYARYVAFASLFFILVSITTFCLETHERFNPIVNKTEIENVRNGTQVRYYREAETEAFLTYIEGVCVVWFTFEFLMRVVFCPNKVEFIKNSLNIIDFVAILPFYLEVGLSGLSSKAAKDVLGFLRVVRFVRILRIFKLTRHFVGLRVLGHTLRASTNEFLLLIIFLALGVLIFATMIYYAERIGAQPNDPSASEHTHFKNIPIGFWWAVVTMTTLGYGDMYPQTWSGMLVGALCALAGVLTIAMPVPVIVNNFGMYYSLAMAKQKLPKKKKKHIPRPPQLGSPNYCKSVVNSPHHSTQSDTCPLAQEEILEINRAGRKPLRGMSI
# In short: as §1
# Sequence of KV (Kv1.3), human T cells (P22001 whole entry): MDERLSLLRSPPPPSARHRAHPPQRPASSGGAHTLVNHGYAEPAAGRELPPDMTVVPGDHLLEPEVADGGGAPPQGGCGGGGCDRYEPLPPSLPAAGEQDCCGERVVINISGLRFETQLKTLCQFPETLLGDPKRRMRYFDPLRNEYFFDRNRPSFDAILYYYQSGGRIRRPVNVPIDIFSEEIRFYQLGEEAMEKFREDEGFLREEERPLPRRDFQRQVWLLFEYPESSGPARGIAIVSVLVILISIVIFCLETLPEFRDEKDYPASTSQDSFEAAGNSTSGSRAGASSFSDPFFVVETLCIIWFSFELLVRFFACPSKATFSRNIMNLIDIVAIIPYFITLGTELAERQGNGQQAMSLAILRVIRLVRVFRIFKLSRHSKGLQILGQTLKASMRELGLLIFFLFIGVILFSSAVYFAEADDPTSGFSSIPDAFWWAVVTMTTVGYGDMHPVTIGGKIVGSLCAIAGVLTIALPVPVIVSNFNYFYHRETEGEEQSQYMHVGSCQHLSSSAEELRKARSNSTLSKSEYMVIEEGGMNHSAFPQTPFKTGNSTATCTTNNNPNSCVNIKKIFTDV
structure (smiles),measurement,setting,value
C[C@]12CC[C@H](O)CC1=CC[C@@H]1[C@@H]2CC[C@]2(C)C(=O)CC[C@@H]12 [DHEA],inhibition at 60 µM,[1]; read-out: DHEA,10 ± 6%
"CC(=O)[C@@]1(O)CC[C@H]2[C@@H]3CCC4=CC(=O)CC[C@]4(C)[C@H]3CC[C@@]21C [OHP, 17α-hydroxy-4-pregnene-3,20-dione]",inhibition at 60 µM,[1]; read-out: OHP,12 ± 6%
C[C@]12CC[C@H]3[C@@H](CCC4=CC(=O)CC[C@@]43C)[C@@H]1CC[C@@H]2O [Testosterone],inhibition at 60 µM,[1]; read-out: Testosterone,17 ± 12%
CC(=O)[C@H]1CC[C@H]2[C@@H]3CCC4=CC(=O)CC[C@]4(C)[C@H]3CC[C@]12C [progesterone],inhibition at 60 µM,[2]; read-out: Progesterone,34 ± 11%
same,inhibition at 30 µM,Kv1.3 (cloned),44 ± 9%
same,% inhibition at 30 μM,Kv1.4,23 ± 8%
same,inhibition at 30 µM,hSKM1,11 ± 1%
same,inhibition at 30 µM,Kv3.1,53 ± 3%
C[C@]12CCC(=O)C=C1CC[C@@H]1[C@@H]2[C@@H](O)C[C@@]2(C)[C@H]1CC[C@]2(O)C(=O)CO [Cortisol],inhibition at 60 µM,[1]; read-out: Cortisol,13 ± 4%
C[C@]12CCC(=O)C=C1CC[C@@H]1[C@@H]2[C@@H](O)C[C@]2(C=O)[C@@H](C(=O)CO)CC[C@@H]12 [Aldosterone],inhibition at 60 µM,[1]; read-out: Aldosterone,12 ± 13%
C[C@]12CC[C@@H]3c4ccc(O)cc4CC[C@H]3[C@@H]1CC[C@@H]2O [Estradiol],inhibition at 60 µM,[2]; read-out: Estradiol,8 ± 10%
same,inhibition at 60 µM,[1]; read-out: Estradiol,24 ± 7%
CC#C[C@]1(O)CC[C@H]2[C@@H]3CCC4=CC(=O)CCC4=C3[C@@H](c3ccc(N(C)C)cc3)C[C@@]21C [RU 486],inhibition at 60 µM,[2]; read-out: RU 486,55 ± 12%
same,inhibition at 60 µM,[1]; read-out: RU 486,61 ± 15%
